# Laboratory results: ChEMBL document CHEMBL1165946, “Development of antiproliferative phenylmaleimides that activate the unfolded protein response” (Bioorg Med Chem, 2010)
# pIC50: −log10 of the molar value. Active and inactive are the calls of the source. No cut-off for these calls is given here.
# Assays:
# [1] = Cytotoxicity against human Hep3B cells after 48 hrs by alamar blue assay; format: functional, cell-based, Hep 3B2
# Method in brief: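 HEP3B cells in EMEM with 10% heat-inactivated FBS, 2 mmol/L L-glutamine, penicillin/streptomycin, 37 °C, 5% CO2, used in exponential growth. Exposed 48 h to 1.6–50 µM of each analog. Alamar blue then added for a further 6 h at 37 °C and fluorescence read. Growth given as % treated/control; IC50 is the concentration giving 50% reduction of cell number versus untreated controls.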
# [2] = Upregulation of unfolded protein response-related HSPA1A gene expression in human Hep3B cells at 10 uM after 1 hr by RT-PCR analysis relative to control; format: functional, cell-based; conditions: Hep 3B2
# Method in brief: (§1)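 HEP3B cells treated 1 h with 10 µM analogue, compared with untreated cells. Gene expression measured by real-time PCR with SYBR chemistry and gene-specific primer pairs, triplicate wells, GAPDH as endogenous control. Analysed by the comparative Ct method and expressed as fold induction over untreated control (n = 3, SD). Significance set at p <0.05.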
# [3] = Upregulation of unfolded protein response-related ATF4 gene expression in human Hep3B cells at 10 uM after 1 hr by RT-PCR analysis relative to control; format: functional, cell-based; conditions: Hep 3B2; method in brief: as §1
# [4] = Upregulation of unfolded protein response-related DDIT3 gene expression in human Hep3B cells at 10 uM after 1 hr by RT-PCR analysis relative to control; format: functional, cell-based; conditions: Hep 3B2; method in brief: as §1
# [5] = biological target: T1, Eukaryotic translation initiation factor 2-alpha kinase 3 (Homo sapiens) (UniProt Q9NZJ5); experiment: Induction of PERK-mediated phosphorylation of eIF2alpha in human Hep3B cells at 2 to 10 uM after 1 to 6 hrs by Western blot analysis; format: cell-based; conditions: Hep 3B2
# T1 sequence (whole entry): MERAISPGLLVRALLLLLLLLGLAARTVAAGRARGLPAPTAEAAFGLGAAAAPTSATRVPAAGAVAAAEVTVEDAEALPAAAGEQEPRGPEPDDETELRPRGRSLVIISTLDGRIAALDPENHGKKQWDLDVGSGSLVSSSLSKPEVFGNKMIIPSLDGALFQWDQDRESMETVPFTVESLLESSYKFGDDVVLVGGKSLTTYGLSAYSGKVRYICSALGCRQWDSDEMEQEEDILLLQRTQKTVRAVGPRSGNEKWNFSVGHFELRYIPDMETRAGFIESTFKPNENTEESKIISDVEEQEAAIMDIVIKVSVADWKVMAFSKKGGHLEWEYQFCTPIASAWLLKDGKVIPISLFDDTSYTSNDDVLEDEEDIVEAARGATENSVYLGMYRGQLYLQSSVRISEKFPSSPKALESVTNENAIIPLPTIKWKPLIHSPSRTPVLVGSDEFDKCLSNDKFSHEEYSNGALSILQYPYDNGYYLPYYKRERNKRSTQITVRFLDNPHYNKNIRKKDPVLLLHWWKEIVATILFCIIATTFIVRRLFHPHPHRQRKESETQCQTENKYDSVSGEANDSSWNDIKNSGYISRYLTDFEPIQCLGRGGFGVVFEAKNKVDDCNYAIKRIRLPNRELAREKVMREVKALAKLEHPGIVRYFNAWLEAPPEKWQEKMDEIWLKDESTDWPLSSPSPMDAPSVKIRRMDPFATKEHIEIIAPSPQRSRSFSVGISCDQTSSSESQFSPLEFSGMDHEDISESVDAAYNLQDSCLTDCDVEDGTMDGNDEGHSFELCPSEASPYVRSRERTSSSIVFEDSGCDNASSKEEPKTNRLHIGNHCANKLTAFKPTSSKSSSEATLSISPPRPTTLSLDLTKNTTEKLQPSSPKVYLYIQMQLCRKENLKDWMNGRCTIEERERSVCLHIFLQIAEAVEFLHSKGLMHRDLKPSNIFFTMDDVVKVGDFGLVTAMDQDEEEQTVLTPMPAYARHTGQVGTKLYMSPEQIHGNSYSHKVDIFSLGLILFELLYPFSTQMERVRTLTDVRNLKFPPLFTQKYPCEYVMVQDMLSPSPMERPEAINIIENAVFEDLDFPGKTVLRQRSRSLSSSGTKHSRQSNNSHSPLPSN
# Hep 3B2 [6] = experiment: Effect on stress-inducible BRCA1 gene expression in human Hep3B cells at 1 to 50 uM after 1 hr by RT-PCR analysis; format: functional, cell-based
# Hep 3B2 [7] = experiment: Effect on stress-inducible CHEK1 gene expression in human Hep3B cells at 1 to 50 uM after 1 hr by RT-PCR analysis; format: functional, cell-based
# Hep 3B2 [8] = experiment: Effect on stress-inducible MDM2 gene expression in human Hep3B cells at 1 to 50 uM after 1 hr by RT-PCR analysis; format: functional, cell-based
# [9] = biological target: T1, Eukaryotic translation initiation factor 2-alpha kinase 3 (Homo sapiens); experiment: Induction of PERK-mediated phosphorylation of eIF2alpha in human Hep3B cells at 50 uM after 1 hr by Western blot analysis; format: cell-based; conditions: Hep 3B2
# [10] = Upregulation of unfolded protein response-related TRIB3 gene expression in human Hep3B cells at 10 uM after 1 hr by RT-PCR analysis; format: functional, cell-based; conditions: Hep 3B2; method in brief: as §1
# Hep 3B2 [11] = experiment: Effect on stress-inducible […] gene expression in human Hep3B cells at 1 to 50 uM after 1 hr by RT-PCR analysis; format: functional, cell-based
# Hep 3B2 [12] = experiment: Effect on stress-inducible CDKN1A gene expression in human Hep3B cells at 1 to 50 uM after 1 hr by RT-PCR analysis; format: functional, cell-based
# [13] = Upregulation of unfolded protein response-related GADD34 gene expression in human Hep3B cells at 10 uM after 1 hr by RT-PCR analysis; format: functional, cell-based; conditions: Hep 3B2; method in brief: as §1
# Hep 3B2 [14] = experiment: Effect on stress-inducible GADD45B gene expression in human Hep3B cells at 1 to 50 uM after 1 hr by RT-PCR analysis; format: functional, cell-based
SMILES,pIC50 [1],also measured
CCOc1ccc(N2C(=O)C(SCCO)=C(SCCO)C2=O)cc1,5.22,–
O=C1C(SCCO)=C(SCCO)C(=O)N1CCc1ccccc1,5.70,fold change (FC) [2]: 15.3; fold change (FC) [3]: 2; fold change (FC) [4]: 2
O=C1C(SCCO)=C(SCCO)C(=O)N1Cc1cccc(Cl)c1,5.60,–
COc1cc(OC)cc(N2C(=O)C(SCCO)=C(SCCO)C2=O)c1,5.05,–
O=C1C(SCCO)=C(SCCO)C(=O)N1c1ccccc1,4.15,fold change (FC) [3]: 2; fold change (FC) [4]: 2
Cc1cc(Cl)ccc1N1C(=O)C(SCCO)=C(SCCO)C1=O,5.10,–
O=C1C(SCCO)=C(SCCO)C(=O)N1c1ccc(-c2ccc([N+](=O)[O-])cc2)cc1,5.40,fold change (FC) [2]: 17; fold change (FC) [3]: 2; fold change (FC) [4]: 2
N#Cc1ccc(N2C(=O)C(SCCO)=C(SCCO)C2=O)cc1,5.05,–
CC(=O)Nc1ccc(N2C(=O)C(SCCO)=C(SCCO)C2=O)cc1,< 4.00,fold change (FC) [3]: 2; fold change (FC) [4]: 2; Activity [5]: inactive
O=C1C(SCCO)=C(SCCO)C(=O)N1c1ccccc1I,5.05,–
CCCCOc1ccc(N2C(=O)C(SCCO)=C(SCCO)C2=O)cc1,5.30,–
O=C1C(SCCO)=C(SCCO)C(=O)N1CCc1cccc(Cl)c1,6.00,–
O=C1C(SCCO)=C(SCCO)C(=O)N1c1ccc(Cl)cc1,5.15,–
Cc1ccccc1-c1ccc(N2C(=O)C(SCCO)=C(SCCO)C2=O)cc1C,5.00,fold change (FC) [3]: 2; fold change (FC) [4]: 2
O=C1C(SCCO)=C(SCCO)C(=O)N1c1ccc(F)cc1,5.05,–
CN(C)c1ccc(N2C(=O)C(SCCO)=C(SCCO)C2=O)cc1,5.05,–
COc1ccc(-c2ccc(N3C(=O)C(SCCO)=C(SCCO)C3=O)cc2)cc1,5.52,–
COc1cccc(N2C(=O)C(SCCO)=C(SCCO)C2=O)c1,5.05,–
O=C1C(SCCO)=C(SCCO)C(=O)N1c1cccc2ccccc12,5.40,–
O=C1C(SCCO)=C(SCCO)C(=O)N1c1ccc(Oc2ccccc2)cc1,< 4.00,fold change (FC) [3]: 2; fold change (FC) [4]: 2
Cc1cccc(N2C(=O)C(SCCO)=C(SCCO)C2=O)c1,5.15,–
O=C1C(SCCO)=C(SCCO)C(=O)N1c1ccc2cc3ccccc3cc2c1,5.74,–
COc1ccc(N2C(=O)C(SCCO)=C(SCCO)C2=O)cc1,5.22,–
O=C1C(SCCO)=C(SCCO)C(=O)N1c1ccc(-c2ccccc2)cc1,6.15,Activity (Hep 3B2 [6]): inactive; Activity (Hep 3B2 [7]): inactive; Activity (Hep 3B2 [8]): inactive; Activity [9]: Toxic; Activity [10]: Active; Activity (Hep 3B2 [11]): inactive; Activity (Hep 3B2 [12]): inactive; Activity [13]: Active; Activity (Hep 3B2 [14]): inactive; Activity [5]: Active
O=C1C(SCCO)=C(SCCO)C(=O)N1Cc1ccccc1,5.30,–
O=C1C(SCCO)=C(SCCO)C(=O)N1c1ccc(O)cc1,< 4.00,–
O=C1C(SCCO)=C(SCCO)C(=O)N1c1ccc2ccccc2c1,5.46,–
CC(=O)c1ccc(N2C(=O)C(SCCO)=C(SCCO)C2=O)cc1,5.00,–
O=C1C(SCCO)=C(SCCO)C(=O)N1c1ccc(OC(F)(F)F)cc1,5.40,–
O=C1C(SCCO)=C(SCCO)C(=O)N1c1ccccc1F,5.05,–
